Reference: ChEMBL document CHEMBL1146536, “Pochonins A-F, new antiviral and antiparasitic resorcylic acid lactones from Pochonia chlamydosporia var. catenulata” (J Nat Prod, 2003)
pEC50, pIC50: −log10 of the molar value. Calls of active or inactive are those of the source. No cut-off for these calls is given here.

What was measured:
[1] = system: Human alphaherpesvirus 1; experiment: Antiviral activity against HSV1 F infected in african green monkey Vero cells assessed as reduction of virus-induced cytopathic effect by cellular replication assay; assay type: functional, organism-based
How it was run: (§1)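 HSV1 strain F replication in Vero cells, 0.1 nM to 125 µM. IC50 is the concentration reducing viral cytopathic effect by 50%; Tox50 is the concentration reducing cell viability by 50%. SI = Tox50/IC50.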

[2] = target: T1, Estrogen receptor beta (Homo sapiens, UniProt Q92731); experiment: Agonist activity at ERbeta by fluorescence polarization assay; assay type: functional
[3] = system: Vero; experiment: Cytotoxicity against african green monkey Vero cells at 10 uM by crystal violet staining; assay type: cell-based; conditions: chlorocebus sabaeus
[4] = target: T1, Estrogen receptor beta; experiment: Agonist activity at ERbeta up to 10 uM by fluorescence polarization assay; assay type: functional
[5] = Cytotoxicity against PCKC by crystal violet staining; parameters: species or system Gallus gallus; conditions: chicken
How it was run: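 Uninfected compound-treated primary chicken kidney cells served as toxicity controls in the 120 h monolayer assay (200, 10, 1, 0.1 ppm). Viability judged microscopically or by crystal violet after 5 min MeOH fixation.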

[6] = system: Neospora caninum; experiment: Antiparasitic activity against Neospora caninum NC-1 infected in african green monkey Vero cells treated 2 hrs postinfection by MMDA assay; assay type: functional, organism-based
[7] = Selectivity index, ratio of cytotoxicity against african green monkey Vero cells to IC50 for HSV1 F; assay type: toxicity, cell-based; conditions: read-out: Selectivity Index; how it was run: as §1
[8] = system: Eimeria tenella; experiment: Antiparasitic activity against Eimeria tenella Houghton infected in PCKC at 10 ppm treated 2 hrs postinfection by MMDA assay; assay type: functional, organism-based
How it was run: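 Confluent primary chicken kidney cell monolayers (DMEM or RPMI with 10% FBS, glutamine, essential amino acids; 37 °C, 5% CO2) in 96-well plates infected with E. tenella Houghton; compounds added 2 h post infection at 200, 10, 1, 0.1 ppm. Stopped 120 h post infection; monolayer disruption scored microscopically or by crystal violet after MeOH fixation (2 full, 1 weak, 0 none).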

[9] = system: Vero; experiment: Cytotoxicity against african green monkey Vero cells at 2.5 uM by crystal violet staining; assay type: cell-based; conditions: chlorocebus sabaeus
[10] = system: Eimeria tenella; experiment: Antiparasitic activity against Eimeria tenella Houghton infected in PCKC at 1 ppm treated 2 hrs postinfection by MMDA assay; assay type: functional, organism-based
How it was run: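 Primary chicken kidney cell monolayers grown to confluence with 10% FBS, glutamine and essential amino acids at 37 °C, 5% CO2, in 96-well plates. They were infected with E. tenella Houghton, and test samples were added 2 h post infection. Tested at 200, 10, 1 and 0.1 ppm; stopped at 120 h. Monolayer integrity was read microscopically or by MeOH fixation and crystal violet. Scored as full, weak, none or cytotoxic.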

[11] = system: Vero; experiment: Cytotoxicity against african green monkey Vero cells by crystal violet staining; assay type: cell-based; conditions: chlorocebus sabaeus
[12] = Human alphaherpesvirus 1, F, Vero

T1 sequence (Q92731 whole entry): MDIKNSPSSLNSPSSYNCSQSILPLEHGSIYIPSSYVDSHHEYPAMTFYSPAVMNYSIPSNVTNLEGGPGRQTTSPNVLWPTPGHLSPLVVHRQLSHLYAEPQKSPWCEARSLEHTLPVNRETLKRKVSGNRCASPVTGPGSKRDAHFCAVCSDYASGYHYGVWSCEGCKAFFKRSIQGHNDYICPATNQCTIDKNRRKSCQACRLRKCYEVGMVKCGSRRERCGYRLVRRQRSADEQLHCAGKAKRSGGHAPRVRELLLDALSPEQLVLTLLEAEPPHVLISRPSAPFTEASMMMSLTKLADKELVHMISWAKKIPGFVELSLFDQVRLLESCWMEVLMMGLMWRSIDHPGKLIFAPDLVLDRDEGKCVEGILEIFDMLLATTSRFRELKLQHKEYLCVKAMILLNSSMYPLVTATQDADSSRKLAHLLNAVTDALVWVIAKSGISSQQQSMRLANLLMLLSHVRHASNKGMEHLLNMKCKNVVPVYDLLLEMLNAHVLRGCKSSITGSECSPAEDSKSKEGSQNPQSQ

Structure (SMILES)	Activity [1]	Activity [4]	Activity [5]	Activity [6]	pIC50 [1, 12]	other results
COc1cc(O)c2c(c1)/C=C/CCC[C@H](O)CCC[C@H](C)OC2=O	inactive					Activity [2]: inactive
C[C@H]1CCC[C@H](O)CCCCCc2cc(O)cc(O)c2C(=O)O1	inactive					
C[C@H]1CCCC(=O)CCCCCc2cc(O)cc(O)c2C(=O)O1 (stereo in doubt; 16)	inactive					
C[C@H]1CCCC(=O)CCCCCc2cc(O)cc(O)c2C(=O)O1 (stereo in doubt; 16) [ZEARALANONE]						pEC50 [2]: 7.42
C[C@H]1CCC[C@@H](O)CCCCCc2cc(O)cc(O)c2C(=O)O1 (stereo in doubt; 17) [TALERANOL]						pIC50 ([1]; vero): 5.82
C[C@H]1CCCC(=O)CCCCCc2cc(O)cc(O)c2C(=O)O1 (stereo in doubt; 19)	inactive					
C[C@H]1CCCC(=O)CCCCCc2cc(O)cc(O)c2C(=O)O1 (stereo in doubt; 19) [ZEARALANONE]						pEC50 [2]: 6.18
C[C@H]1CCC[C@@H](O)CCCCCc2cc(O)cc(O)c2C(=O)O1 (stereo in doubt; 21) [TALERANOL]						pIC50 ([1]; vero): 4.82
C[C@H]1C/C=C/CC/C=C/C(=O)Cc2cc(O[C@@H]3O[C@H](CO)[C@@H](O)[C@H]3O)cc(O)c2C(=O)O1 [MONOCILLIN II GLYCOSIDE]		inactive	Toxic	inactive		Activity [3]: Toxic
C[C@@H]1C[C@H]2O[C@@H]2CC/C=C/C(=O)Cc2cc(O)cc(O)c2C(=O)O1 [MONOCILLIN III]		inactive		inactive	6.40	selectivity ratio [7]: 7.5
C[C@H]1C[C@H]2O[C@@H]2CC/C=C/C(=O)Cc2c(Cl)c(O)cc(O)c2C(=O)O1 [POCHONIN A]		inactive		inactive	5.70	Activity [8]: Active
C[C@H]1C[C@H]2O[C@@H]2C[C@H](O)/C=C/C(=O)Cc2c(Cl)c(O)cc(O)c2C(=O)O1 [POCHONIN B]		inactive	Toxic	inactive	5.00	
C[C@H]1C[C@H](O)C(Cl)/C=C\C=C\C(=O)Cc2c(Cl)c(O)cc(O)c2C(=O)O1 (stereo not given in full) [POCHONIN C]		inactive	Toxic	inactive	5.22	
C[C@@H]1C/C=C/CC/C=C/C(=O)Cc2c(Cl)c(O)cc(O)c2C(=O)O1 [POCHONIN D]	inactive	inactive	Toxic	inactive		Activity [9]: Toxic
C[C@H]1C/C=C/C(O)C/C=C/C(=O)Cc2c(Cl)c(O)cc(O)c2C(=O)O1 (stereo not given in full) [POCHONIN E]		inactive	Toxic	inactive	5.82	
CC/C=C\[C@H](O)[C@H](O)C1=C(C)C(=O)[C@]2(O1)C(=O)N[C@@](OC)(C(=O)c1ccccc1)[C@@H]2O [PSEUROTIN A]				inactive	4.30	Activity [8]: Active; selectivity ratio [7]: 6
C[C@@H]1C[C@H]2O[C@@H]2/C=C\C=C\C(=O)Cc2c(Cl)c(O)cc(O)c2C(=O)O1 [RADICICOL]			Toxic	inactive	6.70	Activity [10]: inactive; Activity [8]: Active; Activity [11]: Toxic
C[C@H]1C[C@H]2O[C@@H]2CCCCC(=O)Cc2c(Cl)c(O)cc(O)c2C(=O)O1 [TETRAHYDROMONORDEN]		inactive		inactive	5.82	Activity [10]: inactive; Activity [8]: Active
C[C@H]1CCCC(=O)CCC/C=C/c2cc(O)cc(O)c2C(=O)O1 [ZEARALENONE]	inactive					pEC50 [2]: 6.96
